pEC50: −log10 of the molar value. ≈ marks a conversion by molar mass, not a printed value.
Assays:
[1] = test system: heat-shock response (PgroES-mNG reporter) in E. coli TOP10F′ cells; assay: Heat-shock stress reporter assay; type: cell-based; conditions: Escherichia coli, 3 h, read-out: stress reporter EC50 PgroES-mNG
Procedure, shortened: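 TOP10F′ carrying pEH3-empty and pUA66-PgroES-mNG, at OD600 0.05 in M9, added to 384-well plates with a 1:3 test-compound dilution series. Positive-control wells hold cells with pEH3-ssTorA-Hbp induced by 40 μM IPTG; DMSO controls included. After 3 h nonshaken incubation, OD600 and mNG fluorescence (ex 488/em 535 nm) read. EC50 from OD600-corrected fluorescence.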

[2] = test system: E. coli TOP10F′ cells; assay: MIC in E. coli TOP10F′; type: cell-based; conditions: Escherichia coli, 10 h, read-out: toxicity E. coli MIC
Procedure, shortened: (§1)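 Broth dilution in LB or MHB-II. Bacteria grown to mid-log at 37 °C in flasks, diluted to OD600 0.001 and added 1:1 to medium with 2-fold increasing test compound (0.5% DMSO final). Incubated at 37 °C in a plate reader with continuous linear shaking; OD600 every 15 min for 10 h. MIC is the lowest concentration with no growth detectable by OD600 at 10 h.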

[3] = test system: Rcs stress response (PrprA-mNG reporter) in E. coli TOP10F′ cells; assay: Rcs stress reporter assay; type: cell-based; conditions: Escherichia coli, 3 h, read-out: stress reporter EC50 PrprA-mNG
Procedure, shortened: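 TOP10F′ with pUA66-PrprA-mNG, at OD600 0.05 in M9, dispensed onto a 1:3 test-compound dilution series in 384-well plates. Positive control is an Hbp-secretion inhibitor at 200 μM; DMSO is the negative control. After 3 h nonshaken incubation, OD600 and mNG fluorescence (ex 488/em 535 nm) measured. EC50 derived from OD600-corrected fluorescence.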

[4] = test system: σ^E cell envelope stress response (PrpoE-mNG reporter) in E. coli TOP10F′ cells expressing Hbp; assay: σ^E stress reporter assay; type: cell-based; conditions: Escherichia coli, 3 h, read-out: stress reporter EC50 PrpoE-mNG
[5] = test system: HEK293 cells; assay: HEK293 cell toxicity; type: cell-based; conditions: 48 h, dose-response up to 60 μM; dash = no toxicity
Procedure, shortened: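 HEK293 cells kept in DMEM with 10% FBS at 37 °C, 5% CO2. Test compound dispensed as a 1:3 dilution series from DMSO stocks; DMSO as negative and tamoxifen as positive control. About 2000 cells per well incubated 48 h at 37 °C, 5% CO2, 90% humidity. Viability read with CellTiter-Glo reagent after 2 min shaking.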

[6] = test system: Klebsiella pneumoniae; assay: MIC against bacterial strains; type: cell-based; conditions: 10 h
Procedure, shortened: as §1

[7] = test system: Pseudomonas aeruginosa; assay: MIC against bacterial strains; type: cell-based; conditions: 10 h
Procedure, shortened: as §1

[8] = test system: E. coli MC4100 cells; assay: Potentiation of antibiotics; type: cell-based, Escherichia coli; conditions: E. coli MC4100, LB, 10 h
[9] = test system: Enterococcus faecium VRE; assay: MIC against bacterial strains; type: cell-based; conditions: 10 h
Procedure, shortened: as §1

[10] = test system: Escherichia coli (K12); assay: MIC against bacterial strains; type: cell-based; conditions: 10 h
Procedure, shortened: as §1

[11] = target: OmpT protease (Escherichia coli, UniProt P09169); assay: OmpT protease activity, compound added after OmpT folding was completed; type: biochemical; conditions: 100 μM, added 2 h after start of folding reaction
Procedure, shortened: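 BAM proteoliposomes (2 μM) mixed with SurA (140 μM) and denatured OmpT (20 μM) subreactions in Tris/HCl, pH 6.5, and held 2 h at 30 °C to prefold OmpT. Then combined with a subreaction of test compound (200 μM) or DMSO plus fluorogenic peptide; concentrations are per subreaction. Cleavage read at ex 330/em 430 nm for 80 min at 30 °C. Slope-based activity relative to DMSO.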

[12] = test system: secretion of autotransporter Hbp in E. coli MC1601 degP::S210A; assay: Hbp secretion analysis; type: cell-based, Escherichia coli; conditions: Western blotting
Procedure, shortened: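 MC1061 degP::S210A cells grown in M9 to mid-log, diluted to OD600 0.1, mixed 1:1 with M9 containing test compound or DMSO (0.5% final). Hbp induced from pEH3 with 40 μM IPTG at 37 °C with shaking. Cells spun 5000g for 5 min; supernatant TCA-precipitated overnight at 4 °C. Lysates and medium run on 11% SDS-PAGE, immunoblotted (Hbp passenger, Hbp β-barrel, DegP), loading OD600-corrected.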

[13] = test system: Enterobacter cloacae; assay: MIC against bacterial strains; type: cell-based; conditions: 10 h
Procedure, shortened: as §1

[14] = test system: E. coli MC4100 bamA101; assay: Growth inhibition of bamA101 knockdown strain versus wild-type; type: cell-based, Escherichia coli; conditions: E. coli MC4100 bamA101, MHB-II, 10 h
Procedure, shortened: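 Wild-type MC4100 and bamA101 knockdown cells grown to mid-log at 37 °C, diluted to OD600 0.001 and mixed 1:1 with MHB-II containing 2-fold increasing test compound (0.5% DMSO final) in 96-well plates. Incubated at 37 °C with continuous linear shaking; OD600 read every 15 min. The 10 h OD600 is expressed as % growth versus DMSO-treated cells (100%).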

[15] = test system: Escherichia coli (uropathogenic); assay: MIC against bacterial strains; type: cell-based; conditions: 10 h
Procedure, shortened: as §1

[16] = test system: OMP levels in E. coli TOP10F′ cells; assay: Cell envelope protein analysis; type: cell-based, Escherichia coli
Procedure, shortened: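 TOP10F′ cells grown 3 h in LB in flasks with one concentration of test compound. Cells pelleted, sonicated on ice in 10 mM Tris-HCl, 3 mM EDTA, pH 8.0 with protease inhibitors. Envelopes pelleted at 200 000g for 1 h at 4 °C and solubilised overnight at 4 °C in TBS with 1% DDM. SDS-PAGE and immunoblots, loading corrected by OD600; 3 independent experiments.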

[17] = test system: Staphylococcus aureus MRSA; assay: MIC against bacterial strains; type: cell-based; conditions: 10 h
Procedure, shortened: as §1

[18] = test system: BAM complex (BamABCDE) reconstituted in proteoliposomes; assay: OmpT folding in vitro assay with BAM proteoliposomes; type: biochemical, Escherichia coli; conditions: 100 μM compound, OmpT:SurA 1:42 versus 1:7
Procedure, shortened: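 BAM proteoliposomes (His-tag-purified BamABCDE in DDM, reconstituted into E. coli polar lipids) with test compound and fluorogenic peptide in Tris/HCl, pH 6.5, preincubated 5 min at 30 °C. Mixed with a second subreaction of SurA plus guanidine-denatured OmpT at 1:7 or 1:42 OmpT:SurA. Fluorescence (ex 330/em 430 nm) read every 20 s for 80 min at 30 °C. Linear-phase slopes from three replicates, as % of DMSO.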

[19] = test system: Bacillus subtilis 168; assay: MIC against bacterial strains; type: cell-based
Procedure, shortened: as §1

[20] = test system: E. coli MC4100 expressing FhuA ΔC/Δ4L; assay: Growth inhibition of E. coli expressing open channel FhuA ΔC/Δ4L; type: cell-based, Escherichia coli; conditions: E. coli MC4100, LB, 10 h
[21] = test system: Acinetobacter baumannii; assay: MIC against bacterial strains; type: cell-based; conditions: 10 h
Procedure, shortened: as §1

[22] = 0.25× MIC, cell envelopes, Western blotting

Chain of OmpT protease (P09169 21-317): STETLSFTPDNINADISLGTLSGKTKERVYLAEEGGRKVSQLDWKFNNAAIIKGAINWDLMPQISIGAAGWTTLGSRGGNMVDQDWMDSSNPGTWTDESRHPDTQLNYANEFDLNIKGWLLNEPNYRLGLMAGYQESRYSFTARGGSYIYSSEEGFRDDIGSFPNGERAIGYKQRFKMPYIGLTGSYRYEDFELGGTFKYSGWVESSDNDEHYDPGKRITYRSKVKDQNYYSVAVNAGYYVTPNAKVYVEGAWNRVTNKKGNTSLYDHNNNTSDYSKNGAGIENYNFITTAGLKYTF
Chain of BAM complex (BamABCDE) reconstituted in proteoliposomes (P77774 20-392): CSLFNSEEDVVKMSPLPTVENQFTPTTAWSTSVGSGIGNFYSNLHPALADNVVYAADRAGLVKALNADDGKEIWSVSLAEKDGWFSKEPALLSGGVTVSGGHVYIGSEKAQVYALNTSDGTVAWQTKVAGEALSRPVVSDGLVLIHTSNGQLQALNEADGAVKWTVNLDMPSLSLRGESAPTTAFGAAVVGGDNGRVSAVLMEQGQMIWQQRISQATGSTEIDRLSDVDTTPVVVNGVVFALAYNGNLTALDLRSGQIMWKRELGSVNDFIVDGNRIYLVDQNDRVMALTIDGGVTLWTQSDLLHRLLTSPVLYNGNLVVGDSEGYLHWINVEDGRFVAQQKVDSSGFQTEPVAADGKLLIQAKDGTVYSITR
Chain of BAM complex (BamABCDE) reconstituted in proteoliposomes (P0A903 25-344, further chain): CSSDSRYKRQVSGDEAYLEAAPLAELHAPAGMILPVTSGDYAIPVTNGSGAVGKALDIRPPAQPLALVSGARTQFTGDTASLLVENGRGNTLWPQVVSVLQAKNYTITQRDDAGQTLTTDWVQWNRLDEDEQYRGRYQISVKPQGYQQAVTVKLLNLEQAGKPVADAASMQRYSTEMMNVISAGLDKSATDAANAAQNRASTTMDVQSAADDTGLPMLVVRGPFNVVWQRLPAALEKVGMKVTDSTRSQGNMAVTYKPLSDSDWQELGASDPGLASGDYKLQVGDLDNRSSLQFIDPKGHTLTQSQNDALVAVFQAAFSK
Chain of BAM complex (BamABCDE) reconstituted in proteoliposomes (P0A937 20-113, further chain): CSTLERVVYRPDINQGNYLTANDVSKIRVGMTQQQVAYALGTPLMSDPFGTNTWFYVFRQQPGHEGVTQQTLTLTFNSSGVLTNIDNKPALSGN
Chain of BAM complex (BamABCDE) reconstituted in proteoliposomes (P0AC02 20-245, further chain): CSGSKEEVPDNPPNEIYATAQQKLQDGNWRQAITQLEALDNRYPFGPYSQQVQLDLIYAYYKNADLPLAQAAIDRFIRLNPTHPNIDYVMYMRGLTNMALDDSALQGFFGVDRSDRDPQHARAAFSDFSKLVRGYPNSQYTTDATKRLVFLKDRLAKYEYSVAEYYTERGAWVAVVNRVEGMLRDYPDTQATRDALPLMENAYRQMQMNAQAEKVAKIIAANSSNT

CCOC(=O)C1=C(O)CCC(NC(=O)OC(C)(C)C)C1 (stereo not shown) [compound 1] was tested, and the pEC50 [1] was less than 4.22, the MIC [2] was greater than 200 µM and the pEC50 [3] was 4.42. It also gave a pEC50 [4] of 6.00.
For CC(=O)Nc1cc(-c2nc(O)c3c(n2)CCC(NC(=O)OC(C)(C)C)C3)ccn1 (stereo not shown) [compound 3], the pEC50 [1] was less than 4.22, the MIC [2] was 25 µM (≈ 9.99 µg/mL) and the pEC50 [3] was 4.80. The pEC50 [4] was 5.15 and the “toxicity HEK293 LD50” value [5] was 20 µM.
With Nc1cc(-c2nc3c(c(NCc4ccccc4)n2)CC(N)CC3)ccn1 (stereo not shown) [compound 14, 2-(2-aminopyridin-4-yl)-N4-benzyl-5,6,7,8-tetrahydroquinazoline-4,6-diamine] the MIC [6] was greater than 200 µM, the MIC [7] was 200 µM (≈ 69.3 µg/mL) and the pEC50 [1] was less than 4.22. The “fold decrease of MIC of vancomycin in presence of compound” value ([8]; compound at 0.25× MIC (2: 12 μM, 14: 25 μM)) was 4 fold, the “MICs of ampicillin and chloramphenicol in presence of compound” value ([8]; compound at 0.25× MIC) was “largely unaffected” and the MIC [9] was greater than 200 µM. For the same compound, the MIC [10] was 100 µM (≈ 34.6 µg/mL), the “effect on OmpT protease activity when added after OmpT was folded” value [11] was “inhibiting effect” and the “Hbp processing in cells (pro-Hbp)” value ([12]; 0.25× MIC, whole cell lysates) was “accumulation of pro-Hbp”. The “amount of secreted Hbp passenger in the spent medium” value ([12]; 2 and 14 at 0.25× MIC, spent medium) was “decreased”, the MIC [13] was greater than 200 µM and the MIC [2] was 100 µM (≈ 34.6 µg/mL). For the same compound, the pEC50 [3] was 4.92, the “antimicrobial effect (MIC) in bamA101 mutant versus wild-type” value [14] was “enhanced antimicrobial effect” and the MIC [15] was greater than 200 µM. For the same compound, the “levels of the major β-barrel OMPs OmpF, OmpC, and OmpA compared to DMSO” value ([16]; 0.25× MIC (2: 12 μM, 14: 25 μM), cell envelopes, Western blotting) was “dropped considerably”, the “level of BamA” value [16, 22] was “severely reduced” and the “levels of lipoproteins BamB and LpoB” value [16, 22] was “largely unaffected”. For the same compound, the “total levels of PhoE” value ([16]; PhoE expressed from pEH3, 0.25× MIC and 0.5× MIC, 3 h, seminative PAGE) was “reduced total levels of PhoE in a dose-dependent manner”, the MIC [17] was greater than 200 µM and the “influence of 6-fold excess of SurA on the inhibiting effect of the compound” value [18] was “did not influence”. It also gave an MIC ([19]; Bacillus subtilis 168, 10 h, highest concentration tested 200 μM) greater than 200 µM, an MIC ([19]; Bacillus subtilis, 168, 10 h) greater than 200 µM and a pEC50 [4] of less than 4.22. The “toxicity HEK293 LD50” value [5] was 60 µM, the “effect of FhuA ΔC/Δ4L expression on MIC of the compound” value [20] was “did not affect” and the MIC [21] was 100 µM (≈ 34.6 µg/mL).
For CN[C@H](CC(C)C)C(=O)N[C@H]1C(=O)N[C@@H](CC(N)=O)C(=O)N[C@H]2C(=O)N[C@H]3C(=O)N[C@H](C(=O)N[C@H](C(=O)O)c4cc(O)cc(O)c4-c4cc3ccc4O)[C@H](O)c3ccc(c(Cl)c3)Oc3cc2cc(c3O[C@@H]2O[C@H](CO)[C@@H](O)[C@H](O)[C@H]2O[C@H]2C[C@](C)(N)[C@H](O)[C@H](C)O2)Oc2ccc(cc2Cl)[C@H]1O [vancomycin, reference compound], the “permeability upon FhuA ΔC/Δ4L expression” value [20] was “clearly increased”.

From PMC8369490 (ACS Infectious Diseases, 2021)
